Our source for the Activity and inhibition values is ChEMBL document CHEMBL4393722, “Development of the "hidden" multifunctional agents for Alzheimer's disease” (Eur J Med Chem, 2019).

Active and inactive are the calls of the source. No cut-off for these calls is given here.

A word on the inhibition: it is the drop in the measured response relative to a control, in per cent.

The species entered for series [1] is Danio rerio. The series can be described thus: Cognition enhancement in aluminium chloride-induced Alzheimer's disease zebra fish model assessed as Dyskinesia recovery rate at 50 uM treated from 3 dpf to 5 dpf relative to control. The class given is functional. The procedure, abridged:
(§1)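 Zebrafish larvae were exposed to 150 µM AlCl₃ from 3 to 5 dpf, with the test drug co-administered over the same 3–5 dpf window. There were 30 fish per group. Dyskinesia recovery rate (DRR) and response efficiency (RE) were both calculated from the average swimming speed of drug-treated fish, with p values reported.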

For series [2], the species on record is Danio rerio. The series can be described thus: Cognition enhancement in aluminium chloride-induced Alzheimer's disease zebra fish model assessed as Dyskinesia recovery rate at 250 uM treated from 3 dpf to 5 dpf relative to control. The class given is functional. In a few lines: as §1
For series [3], the species on record is Danio rerio. The series can be described thus: Cognition enhancement in aluminium chloride-induced Alzheimer's disease zebra fish model assessed as Response efficiency at 10 uM treated from 3 dpf to 5 dpf relative to control. The class given is functional. In a few lines:
as §1

For series [4], the species on record is Danio rerio. The series can be described thus: Cognition enhancement in aluminium chloride-induced Alzheimer's disease zebra fish model assessed as Dyskinesia recovery rate at 10 uM treated from 3 dpf to 5 dpf relative to control. The format is functional. The procedure, abridged:
as §1

Series [5] is filed under the species Danio rerio. The series can be described thus: Cognition enhancement in aluminium chloride-induced Alzheimer's disease zebra fish model assessed as Response efficiency at 50 uM treated from 3 dpf to 5 dpf relative to control. The class given is functional. The procedure, abridged: as §1
The species named for series [6] is Danio rerio. The series can be described thus: Cognition enhancement in aluminium chloride-induced Alzheimer's disease zebra fish model assessed as Response efficiency at 250 uM treated from 3 dpf to 5 dpf relative to control. The format is functional. In a few lines: as §1
The subject of series [7] is Mus musculus. The series can be described thus: Cognition enhancement in aluminium trichloride-induced amnesia mouse model assessed as total swimming time at 2 mg/kg administered via gastric gavage for 30 days by SMG-2 programmable water maze test. The format is functional, organism-based.
The subject of series [8] is Mus musculus. The series can be described thus: Cognition enhancement in aluminium trichloride-induced amnesia mouse model assessed as error times at 2 mg/kg administered via gastric gavage for 30 days by SMG-2 programmable water maze test. The format is functional, organism-based.
Series [9] is described as follows: Metal chelating activity assessed as compound-Cu2+ complex formation by measuring decrease in absorption with spectral shift to red end at 25 uM incubated for 5 mins in presence of 25 uM CuCl2 by UV-visible spectrophotometry.
For series [10], the species on record is Mus musculus. The series can be described thus: Cognition enhancement in scopolamine-induced amnesia mouse model by Morris water maze test. The class given is functional, organism-based.
Series [11] in a line: Metal chelating activity assessed as compound-Fe2+ complex formation at 25 uM incubated for 5 mins in presence of 25 uM FeSO4 by UV-visible spectrophotometry.
A short description of series [12]: Metal chelating activity assessed as compound-Zn2+ complex formation at 25 uM incubated for 5 mins in presence of 25 uM ZnCl2 by UV-visible spectrophotometry.
In the next series the target is hERG (KCNH2) (Homo sapiens, UniProt Q12809). The series can be described thus: Inhibition of human ERG expressed in CHO cells at 0.1 uM incubated for 1 min at -80 mV holding potential by manual patch clamp assay relative to control. The conditions noted are these: CHO cells expressing human ERG. The format is cell-based. On the technique in general: The patch-clamp technique gives a direct electrical read-out from membranes.
Sequence of hERG (KCNH2) (Q12809 whole entry): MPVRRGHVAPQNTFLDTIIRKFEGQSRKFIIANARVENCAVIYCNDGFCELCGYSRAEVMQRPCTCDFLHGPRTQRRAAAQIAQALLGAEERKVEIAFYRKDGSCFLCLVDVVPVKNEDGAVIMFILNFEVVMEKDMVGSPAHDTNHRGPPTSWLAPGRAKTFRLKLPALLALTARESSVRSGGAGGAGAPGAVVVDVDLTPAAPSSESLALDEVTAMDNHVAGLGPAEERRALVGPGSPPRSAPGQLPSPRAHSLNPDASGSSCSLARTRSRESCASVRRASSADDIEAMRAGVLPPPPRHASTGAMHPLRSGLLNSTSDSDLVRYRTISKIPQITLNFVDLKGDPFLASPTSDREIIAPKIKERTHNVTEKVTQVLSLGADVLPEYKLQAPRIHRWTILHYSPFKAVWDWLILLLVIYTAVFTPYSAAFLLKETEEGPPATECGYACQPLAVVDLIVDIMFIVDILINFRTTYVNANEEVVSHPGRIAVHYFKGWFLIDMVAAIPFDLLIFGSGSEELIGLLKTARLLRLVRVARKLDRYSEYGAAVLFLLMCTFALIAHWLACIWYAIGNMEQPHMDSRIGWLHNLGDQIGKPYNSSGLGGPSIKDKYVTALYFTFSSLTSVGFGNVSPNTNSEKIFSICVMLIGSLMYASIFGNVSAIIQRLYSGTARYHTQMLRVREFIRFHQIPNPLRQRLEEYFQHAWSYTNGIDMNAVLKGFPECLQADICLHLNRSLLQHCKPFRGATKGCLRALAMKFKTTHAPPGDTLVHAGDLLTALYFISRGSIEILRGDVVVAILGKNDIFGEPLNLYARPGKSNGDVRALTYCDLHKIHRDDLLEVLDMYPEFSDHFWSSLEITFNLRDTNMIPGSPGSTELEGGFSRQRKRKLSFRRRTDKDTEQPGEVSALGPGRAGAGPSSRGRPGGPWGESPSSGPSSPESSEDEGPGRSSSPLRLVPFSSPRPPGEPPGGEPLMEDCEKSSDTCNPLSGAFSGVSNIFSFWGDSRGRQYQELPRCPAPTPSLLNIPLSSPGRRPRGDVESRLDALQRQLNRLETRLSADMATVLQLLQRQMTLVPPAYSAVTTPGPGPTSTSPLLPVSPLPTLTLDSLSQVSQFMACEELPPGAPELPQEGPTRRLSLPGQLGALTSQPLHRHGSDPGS

In the case of `CCN(C)C(=O)Oc1cccc([C@H](C)N(C)C)c1` [RIVASTIGMINE], the Activity in the series listed under Danio rerio [1] was determined as 64%; in the series listed under Danio rerio [2], 58.6%; in the series listed under Danio rerio [3], 126.3%; in the series filed under Danio rerio [4], 53.4%; in the series listed under Danio rerio [5], 86.6%; in the series filed under Danio rerio [6], 175.1%. The outcome in the series on Mus musculus [7] and in the series with Mus musculus [8] was inactive.

With `Oc1c(I)cc(Cl)c2cccnc12`, the outcome in [9], in [11] and in [12] was Active. Besides, the result in the series listed under Mus musculus [10] was inactive.

At hERG (KCNH2), `COc1cc(N)c(Cl)cc1C(=O)N[C@H]1CCN(CCCOc2ccc(F)cc2)C[C@H]1OC` [REL-CISAPRIDE] returned an inhibition at 1 min, 0.1 µM of 89%.
